Activity calls are given as the source filed them.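 Rule for the calls, unless noted: active = current rise at least 3 SD above the untreated control mean in each of two repeat wells; inactive = the rest.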

Potassium voltage-gated channel subfamily KQT member 2 (Rattus norvegicus), sequence (O88943 whole entry, looked up): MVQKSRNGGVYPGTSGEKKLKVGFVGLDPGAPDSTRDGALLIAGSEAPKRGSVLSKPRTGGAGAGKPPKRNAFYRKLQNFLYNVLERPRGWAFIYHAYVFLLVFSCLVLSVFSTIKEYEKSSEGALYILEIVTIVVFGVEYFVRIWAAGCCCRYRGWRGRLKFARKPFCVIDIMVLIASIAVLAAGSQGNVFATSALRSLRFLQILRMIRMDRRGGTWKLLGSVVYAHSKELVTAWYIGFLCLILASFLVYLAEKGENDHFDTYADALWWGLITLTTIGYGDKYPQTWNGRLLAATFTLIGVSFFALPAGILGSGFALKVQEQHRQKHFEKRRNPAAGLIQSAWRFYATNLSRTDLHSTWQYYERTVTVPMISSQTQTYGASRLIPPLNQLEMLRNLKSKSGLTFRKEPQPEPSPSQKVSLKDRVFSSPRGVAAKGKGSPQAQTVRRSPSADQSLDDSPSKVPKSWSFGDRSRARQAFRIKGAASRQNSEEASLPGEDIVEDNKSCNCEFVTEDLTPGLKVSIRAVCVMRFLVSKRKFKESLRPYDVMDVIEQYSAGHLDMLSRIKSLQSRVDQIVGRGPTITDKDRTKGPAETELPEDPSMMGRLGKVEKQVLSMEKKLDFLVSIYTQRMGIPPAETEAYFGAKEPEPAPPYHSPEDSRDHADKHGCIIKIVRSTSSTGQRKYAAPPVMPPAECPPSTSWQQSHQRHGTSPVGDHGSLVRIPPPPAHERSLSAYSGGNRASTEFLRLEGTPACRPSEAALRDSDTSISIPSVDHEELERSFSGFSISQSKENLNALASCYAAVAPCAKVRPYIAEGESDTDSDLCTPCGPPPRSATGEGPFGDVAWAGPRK
Potassium voltage-gated channel subfamily KQT member 1 (Homo sapiens), sequence (P51787 whole entry, looked up): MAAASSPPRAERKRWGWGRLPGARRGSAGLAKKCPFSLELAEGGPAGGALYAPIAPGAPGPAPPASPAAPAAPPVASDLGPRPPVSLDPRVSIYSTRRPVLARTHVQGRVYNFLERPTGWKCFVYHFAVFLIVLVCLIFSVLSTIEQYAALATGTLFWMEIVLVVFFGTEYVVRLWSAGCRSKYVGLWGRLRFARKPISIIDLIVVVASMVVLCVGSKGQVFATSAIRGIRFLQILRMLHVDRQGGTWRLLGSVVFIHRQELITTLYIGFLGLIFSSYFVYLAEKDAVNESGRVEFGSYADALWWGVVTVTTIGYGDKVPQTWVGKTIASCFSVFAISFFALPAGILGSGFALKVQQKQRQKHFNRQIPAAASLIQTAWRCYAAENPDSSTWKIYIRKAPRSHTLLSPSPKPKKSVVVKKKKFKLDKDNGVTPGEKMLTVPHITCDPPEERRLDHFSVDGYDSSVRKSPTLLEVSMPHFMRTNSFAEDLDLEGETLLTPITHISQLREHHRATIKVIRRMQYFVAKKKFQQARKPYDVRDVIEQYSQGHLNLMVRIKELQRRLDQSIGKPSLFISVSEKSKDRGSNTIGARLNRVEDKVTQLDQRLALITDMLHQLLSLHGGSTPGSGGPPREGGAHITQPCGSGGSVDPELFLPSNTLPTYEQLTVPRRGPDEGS

One test addresses Potassium voltage-gated channel subfamily KQT member 1 (Homo sapiens) (UniProt P51787). As to the kind of experiment: enhancement of KCNQ1 channel thallium flux – FluxOR thallium flux, CHO cells, duplicates, confirmation (AID 493007;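 active = potentiation averaged over duplicate wells exceeding buffer-only control mean by more than 3 SD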;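 for outcome: cells depolarized by a potassium plus thallium sulfate stimulus after compound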). Conditions: KCNQ1 cell line, FluxOR thallium flux fluorescence, at 10 µM; hits give high values, % of reference activator effect, buffer zero. In outline: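 System: KCNQ1-expressing CHO cell line; technique: kinetic thallium influx fluorescence with FluxOR dye, 10 s baseline, 110 s post-stimulus; timing: dye 90 min then compound 20 min, both at room temperature; controls: buffer-only wells as 0% and R-L3 activator as 100%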
`O=C(Cn1ncc2c(=O)oc3ccccc3c21)N1CCN(C(=O)c2ccco2)CC1`: the result was inactive.
Take `CC(C)C1Cc2c(sc3[nH]c(=S)n(Cc4ccccc4)c(=O)c23)CO1` (configuration not stated): the potentiation is 128% (active).
Regarding `COc1cccc(/C=N/NC(=O)C(C)n2nc(C)c([N+](=O)[O-])c2C)c1O` (configuration not stated), the result was inactive.
Still for that read-out and setting: in the case of `O=C(COc1ccccc1Cl)N(Cc1cccs1)C1CCS(=O)(=O)C1` (configuration not stated) it was “inactive”; in that of `CCOC(=O)CN1C(=O)N(CC)C(C)=C(C(=O)OC)[C@@H]1c1ccccc1`, “inactive”.
For the molecule `COc1ccc(/C=N/NC(=O)c2[nH]nc3c2CCc2ccccc2-3)cc1OC`, the potentiation was 85% (active).
Take `Cc1nn2c(c1-c1ccccc1)NC1=C(C(=O)CCC1)C2c1ccccc1` (configuration not stated): the result was inactive.
For the molecule `CCOC(=O)c1cccc(NC(=O)CCc2ccccc2)c1`, the outcome was inactive.
Still for that read-out and setting: in the case of `Cc1cccc(Nc2ccccc2C(=O)OCC(=O)N(C)C2CCS(=O)(=O)C2)c1C` (configuration not stated) it was “inactive”.
As to `CN1C(=O)NC(c2ccc(O)cc2)C(C(=O)c2cccs2)C1(O)C(F)(F)F` (configuration not stated), the result was inactive.
As for `CN1C(=O)CC(N2CCN(CC(=O)N3CCCC3)CC2)C1=O` (configuration not stated), the result was inactive.
Still for that read-out and setting: the entry for `CN(C)c1ccc(NC(=O)COC(=O)c2cc(Cl)ccc2[N+](=O)[O-])cc1` is “inactive”.

Another test has as its target Potassium voltage-gated channel subfamily KQT member 2 (Rattus norvegicus) (UniProt O88943). In words: KCNQ2 thallium flux enhancement – KCNQ2-CHO-K1 cells, selectivity assay for KCNQ1 potentiator project (AID 493009;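 active = mean duplicate potentiation above the buffer control mean plus 5 SD of buffer wells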;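 note: assay conditions were tuned for KCNQ1 rather than KCNQ2 modulators; signal is max minus min fluorescence divided by baseline after thallium stimulus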). Conditions: FluxOR thallium flux fluorescence, at 10 µM; hits give high values, scaled: buffer 0, activator control 100.
`Cc1ccc(OCC(=O)NNC(=S)NC(=O)c2cccs2)c(C)c1`: the potentiation was 238% (active).
As to `Cc1sc(N/N=C/c2ccco2)nc1-c1ccccc1`, the result was inactive.
The same measure, in the same setting: in the case of `CS(=O)(=O)N1CCN(c2ccccc2NC(=O)CSc2nnc(-c3ccco3)o2)CC1` it was “inactive”.
Take `CCOC(=O)Cn1c(=S)[nH]c2c(oc3ccc(Cl)cc32)c1=O`: the potentiation is 218% (active).
For `COCCn1c(=S)[nH]c2sc3c(c2c1=O)CCC(C)C3` (configuration not stated), the potentiation is 514% (active).
On the same count and under the same terms, the figure for `O=c1c2cc(Cl)ccc2nc(-c2ccccc2)n1O` is 269% (active); for `COc1cc(OC)cc(C(=O)Nc2nnc(SCC(=O)NCc3ccco3)s2)c1` it is 158% (active); for `COc1ccccc1C(=O)NNC(=O)C(=O)NC1CCCCC1` it is 262% (active).
In the case of `Cc1ccc(C(=O)Nc2nc(-c3ccccc3)c(-c3ccccc3)o2)cc1`, the potentiation was 248% (active).
Consider `CC(C)c1nc2sc3c(=S)nc[nH]c3c2c2c1CCC2`, for which the potentiation is 310% (active).
As to `S=c1nc(-c2ccccc2)[nH]n1-c1ccccc1`, the potentiation is 532% (active).
Still for that read-out and setting: in the case of `CCOc1ccc(-c2c(=O)n(O)c3ccccc3[n+]2[O-])cc1` it was 254% (active).
Regarding `Cc1sc(NC(=O)c2ccccc2)c(C(c2ccc(Cl)cc2)N2CCN(CCO)CC2)c1C` (configuration not stated), the outcome was inactive.
Consider `CCOC(=O)c1sc2ncnc(NCc3ccco3)c2c1C`, for which the potentiation is 358% (active).
`CC(C)n1cc(NC(=O)c2cc(-c3ccccc3)on2)cn1`: the potentiation was 236% (active).
Turning to `Cc1ccc(SCc2[nH]nc3c2C(c2ccco2)C(C#N)=C(N)O3)cc1` (configuration not stated), the result was inactive.
As for `CCOC(=O)Cn1c2ccccc2c2nc3ccccc3nc21`, the outcome was inactive.
On to `OC(C#CCCN1CCCCC1)(c1ccccc1)c1ccccc1`, for which the outcome was inactive.
In the case of `Nc1ccccc1OCCOCCOc1ccccc1N`, the result was inactive.
Consider `CCc1cccc(C)c1NC(=O)c1ccc2nc(N3CCOCC3)sc2c1`, for which the outcome was inactive.
As to `Oc1c(Br)cc(Br)cc1/C=N/c1nc2c(s1)CCCC2`, the result was inactive.
Still for that read-out and setting: the entry for `CCCc1cc(=O)[nH]c(SCC(=O)NC(=O)c2ccccc2)n1` is “inactive”; for `COc1ccc(S(=O)(=O)N2CCCC(C(=O)O)C2)cc1` (configuration not stated) it is “inactive”.
Turning to `COc1ccc(CNC(=O)CNC(C)c2ccc(F)cc2)cc1` (configuration not stated), the result was inactive.
The same measure, in the same setting: in the case of `Cc1nc2sc(C(c3ccccc3)N3CCN(C(=O)c4ccco4)CC3)c(O)n2n1` (configuration not stated) it was “inactive”.
As for `Cc1csc(=O)n1CCC(=O)OCC(=O)NCc1ccc(F)cc1`, the potentiation is 186% (active).
On the same count and under the same terms, in the case of `O=C(NC(=S)NC1CCCc2ccccc21)c1ccco1` (configuration not stated) it was 272% (active).
For `Oc1c(Br)cc(Br)cc1C=NCc1ccccc1`, the outcome was inactive.
On the same count and under the same terms, the entry for `O=C(Cn1ncc2c(=O)oc3ccccc3c21)N1CCN(C(=O)c2ccco2)CC1` is “inactive”.
On to `CC(C)C1Cc2c(sc3[nH]c(=S)n(Cc4ccccc4)c(=O)c23)CO1` (configuration not stated), for which the potentiation is 362% (active).
Consider `COc1cccc(/C=N/NC(=O)C(C)n2nc(C)c([N+](=O)[O-])c2C)c1O` (configuration not stated), for which the result was inactive.
For `O=C(COc1ccccc1Cl)N(Cc1cccs1)C1CCS(=O)(=O)C1` (configuration not stated), the outcome was inactive.
Consider `CCOC(=O)CN1C(=O)N(CC)C(C)=C(C(=O)OC)[C@@H]1c1ccccc1`, for which the result was inactive.
Take `COc1ccc(/C=N/NC(=O)c2[nH]nc3c2CCc2ccccc2-3)cc1OC`: the potentiation was 228% (active).
With `Cc1nn2c(c1-c1ccccc1)NC1=C(C(=O)CCC1)C2c1ccccc1` (configuration not stated), the outcome was inactive.
Turning to `CCOC(=O)c1cccc(NC(=O)CCc2ccccc2)c1`, the outcome was inactive.
As for `Cc1cccc(Nc2ccccc2C(=O)OCC(=O)N(C)C2CCS(=O)(=O)C2)c1C` (configuration not stated), the outcome was inactive.
For `CN1C(=O)NC(c2ccc(O)cc2)C(C(=O)c2cccs2)C1(O)C(F)(F)F` (configuration not stated), the outcome was inactive.
`CN1C(=O)CC(N2CCN(CC(=O)N3CCCC3)CC2)C1=O` (configuration not stated): the outcome was inactive.
Take `CN(C)c1ccc(NC(=O)COC(=O)c2cc(Cl)ccc2[N+](=O)[O-])cc1`: the result was inactive.

Another test concerns the target Potassium voltage-gated channel subfamily KQT member 1 (Homo sapiens) (UniProt P51787). As to the kind of experiment: KCNQ1 activators by electrophysiology – IonWorks patch clamp, KCNQ1-CHO cells, orthogonal assay for KCNQ1 potentiator project, confirmation (AID 493184). Conditions: automated patch clamp current, at 10 µM; hits give high values. In outline:
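Test system: KCNQ1-expressing CHO cells. Medium: pH 7.4 external bath. Probe or stimulus: voltage step from -90 mV holding to +40 mV, 2,000 ms. Compound: 10 µM final, single point. Detection: automated perforated-patch electrophysiology. Read-out: percent current increase versus pre-compound level. Repeats: two replicates.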
(In general: Patch clamp records ionic current or voltage across a cell membrane.)
Take `Cc1ccc(OCC(=O)NNC(=S)NC(=O)c2cccs2)c(C)c1`: the outcome was inactive.
As for `Cc1sc(N/N=C/c2ccco2)nc1-c1ccccc1`, the result was inactive.
For `CS(=O)(=O)N1CCN(c2ccccc2NC(=O)CSc2nnc(-c3ccco3)o2)CC1`, the result was inactive.
`CCOC(=O)Cn1c(=S)[nH]c2c(oc3ccc(Cl)cc32)c1=O`: the result was inactive.
Same read-out and setting: the entry for `COCCn1c(=S)[nH]c2sc3c(c2c1=O)CCC(C)C3` (configuration not stated) is “inactive”; for `O=c1c2cc(Cl)ccc2nc(-c2ccccc2)n1O` it is “inactive”.
As to `COc1cc(OC)cc(C(=O)Nc2nnc(SCC(=O)NCc3ccco3)s2)c1`, the result was inactive.
In the case of `COc1ccccc1C(=O)NNC(=O)C(=O)NC1CCCCC1`, the result was inactive.
As for `Cc1ccc(C(=O)Nc2nc(-c3ccccc3)c(-c3ccccc3)o2)cc1`, the result was inactive.
Same read-out and setting: the entry for `CC(C)c1nc2sc3c(=S)nc[nH]c3c2c2c1CCC2` is “inactive”; for `S=c1nc(-c2ccccc2)[nH]n1-c1ccccc1` it is “inactive”; for `CCOc1ccc(-c2c(=O)n(O)c3ccccc3[n+]2[O-])cc1` it is “inactive”.
For `Cc1sc(NC(=O)c2ccccc2)c(C(c2ccc(Cl)cc2)N2CCN(CCO)CC2)c1C` (configuration not stated), the outcome was inactive.
As for `CCOC(=O)c1sc2ncnc(NCc3ccco3)c2c1C`, the result was inactive.
Still for that read-out and setting: in the case of `CC(C)n1cc(NC(=O)c2cc(-c3ccccc3)on2)cn1` it was “inactive”.
Take `Cc1ccc(SCc2[nH]nc3c2C(c2ccco2)C(C#N)=C(N)O3)cc1` (configuration not stated): the result was inactive.
Same read-out and setting: in the case of `CCOC(=O)Cn1c2ccccc2c2nc3ccccc3nc21` it was “inactive”; in that of `OC(C#CCCN1CCCCC1)(c1ccccc1)c1ccccc1`, “inactive”.
For the molecule `Nc1ccccc1OCCOCCOc1ccccc1N`, the result was inactive.
`CCc1cccc(C)c1NC(=O)c1ccc2nc(N3CCOCC3)sc2c1`: the result was inactive.
Take `Oc1c(Br)cc(Br)cc1/C=N/c1nc2c(s1)CCCC2`: the result was inactive.
`CCCc1cc(=O)[nH]c(SCC(=O)NC(=O)c2ccccc2)n1`: the result was inactive.
Turning to `COc1ccc(S(=O)(=O)N2CCCC(C(=O)O)C2)cc1` (configuration not stated), the result was inactive.
Turning to `COc1ccc(CNC(=O)CNC(C)c2ccc(F)cc2)cc1` (configuration not stated), the result was inactive.
`Cc1nc2sc(C(c3ccccc3)N3CCN(C(=O)c4ccco4)CC3)c(O)n2n1` (configuration not stated): the result was inactive.
For the molecule `Cc1csc(=O)n1CCC(=O)OCC(=O)NCc1ccc(F)cc1`, the outcome was inactive.
For `O=C(NC(=S)NC1CCCc2ccccc21)c1ccco1` (configuration not stated), the outcome was inactive.
Regarding `Oc1c(Br)cc(Br)cc1C=NCc1ccccc1`, the outcome was inactive.
Regarding `O=C(Cn1ncc2c(=O)oc3ccccc3c21)N1CCN(C(=O)c2ccco2)CC1`, the outcome was inactive.
Regarding `CC(C)C1Cc2c(sc3[nH]c(=S)n(Cc4ccccc4)c(=O)c23)CO1` (configuration not stated), the outcome was inactive.
`COc1cccc(/C=N/NC(=O)C(C)n2nc(C)c([N+](=O)[O-])c2C)c1O` (configuration not stated): the outcome was inactive.
On the same count and under the same terms, the entry for `O=C(COc1ccccc1Cl)N(Cc1cccs1)C1CCS(=O)(=O)C1` (configuration not stated) is “inactive”; for `CCOC(=O)CN1C(=O)N(CC)C(C)=C(C(=O)OC)[C@@H]1c1ccccc1` it is “inactive”.
`COc1ccc(/C=N/NC(=O)c2[nH]nc3c2CCc2ccccc2-3)cc1OC`: the outcome was inactive.
On the same count and under the same terms, the entry for `Cc1nn2c(c1-c1ccccc1)NC1=C(C(=O)CCC1)C2c1ccccc1` (configuration not stated) is “inactive”; for `CCOC(=O)c1cccc(NC(=O)CCc2ccccc2)c1` it is “inactive”; for `Cc1cccc(Nc2ccccc2C(=O)OCC(=O)N(C)C2CCS(=O)(=O)C2)c1C` (configuration not stated) it is “inactive”.
As for `CN1C(=O)NC(c2ccc(O)cc2)C(C(=O)c2cccs2)C1(O)C(F)(F)F` (configuration not stated), the result was inactive.
Turning to `CN1C(=O)CC(N2CCN(CC(=O)N3CCCC3)CC2)C1=O` (configuration not stated), the outcome was inactive.
Turning to `CN(C)c1ccc(NC(=O)COC(=O)c2cc(Cl)ccc2[N+](=O)[O-])cc1`, the outcome was inactive.
